Measured values: article PMC3352694 (International Journal of Nanomedicine, 2012)

Experiments:
[1] = tested on: Caco-2 cell monolayers; test: Uptake of Lac-NCTD and its nanoparticles into Caco-2 cell monolayers; format: in vitro ADME, human
In short: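 Monolayers grown 15 days from 1 × 10⁵ cells/cm² in plates, washed, preincubated 15 min at 37°C in HBSS pH 7.4, then exposed to drug or nanoparticle solution. After uptake (15 min, chosen within the linear range), cells were washed thrice with cold HBSS, scraped, homogenized and ultracentrifuged. Supernatant was assayed by reversed-phase HPLC, normalized to Bradford protein and given as mg/g protein, three determinations.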

[2] = tested on: Caco-2 cell monolayers; test: Bidirectional transepithelial transport across Caco-2 cell monolayers; format: in vitro ADME, human
In short: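 Caco-2 cells (passage 30–50) seeded at 1 × 10⁵ cells/cm² on 1.1 cm² polycarbonate inserts (1 μm pores), used day 21 when TEER reached 700 Ω·cm² and phenol red permeability <0.5%/h. HBSS pH 7.4 preincubation 15 min, 37°C; drug or nanoparticles dosed apically or basolaterally; receiver sampled at 5–60 min with replacement; reversed-phase HPLC. Papp = dQ/dt/(A·C0); PDR from BL→AP and AP→BL; n = 3.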

[3] = cited from earlier work

Lactosyl-norcantharidin [Lac-NCTD]
Effect of concentration on uptake ([1]; 100 μg/mL to 400 μg/mL): Concentration dependence or saturation was observed | Uptake amount ([1]; 250 μg/mL, 4°C): 1.35 ± 0.13 mg/g protein | Time course of uptake ([1]; 250 μg/mL, 37°C): linear in relation to time, from 0 minutes to 30 minutes | Uptake amount ([1]; 250 μg/mL, pH 6.0): 0.82 ± 0.23 mg/g protein | Effect of P-gp inhibitor CyA on uptake ([1]; CyA 20 μmol/L): facilitate the uptake procedure | Effect of MRP2 inhibitor MK-571 on uptake ([1]; MK-571 50 μmol/L): facilitate the uptake procedure | Change of Papp apical to basolateral with CyA ([2]; 250 μg/mL, CyA 20 μmol/L): increased | Change of Papp basolateral to apical with CyA ([2]; 250 μg/mL, CyA 20 μmol/L): decreased | Change of Papp apical to basolateral with MK-571 ([2]; 250 μg/mL, MK-571 50 μmol/L): significantly increased | Change of Papp basolateral to apical with MK-571 ([2]; 250 μg/mL, MK-571 50 μmol/L): lightly decreased | Change of Papp with bypass transport enhancer SDCh ([2]; 250 μg/mL, SDCh 100 mmol/L, versus control): significantly increased | Change of Papp with endocytosis inhibitor oxophenylarsine ([2]; 250 μg/mL, oxophenylarsine 25 mmol/L, versus control): no statistical difference | Increase of Papp apical to basolateral with CyA ([2]; CyA 20 μmol/L added to the apical side): 1.41 times | Increase of Papp apical to basolateral with MK-571 ([2]; MK-571 50 μmol/L added to the apical side): 2.29 times | Therapy efficiency compared with NCTD [3]: significantly higher therapy efficiency | Toxicity compared with NCTD [3]: lower toxicity
